Test results from ChEMBL document CHEMBL4831540, “Discovery of Aficamten (CK-274), a Next-Generation Cardiac Myosin Inhibitor for the Treatment of Hypertrophic Cardiomyopathy” (J Med Chem, 2021).

Columns and labels:
[1] = Half life in human; type: ADME
[2] = Tmax in Sprague-Dawley rat at 2 mg/kg, po; type: ADME, organism-based; conditions: in vivo
Procedure, shortened: (§1)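 Single iv or oral doses in male animals, 3 per group except dog iv (2 animals). Plasma concentration–time profiles gave Cmax, tmax, AUC0–t, clearance, steady-state volume of distribution, half-life and bioavailability.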

[3] = Half life in mouse at 1 mg/kg, po; type: ADME, organism-based; conditions: in vivo
Procedure, shortened: (§2)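 Multi-species PK study in male animals, n = 3 per group (dog IV arm n = 2). Iv and oral dosing with plasma concentration–time profiles yielding Cmax, tmax, AUC0–t, CL, Vss, t1/2 and F.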

[4] = Oral bioavailability in Sprague-Dawley rat at 8 mg/kg; type: ADME, organism-based; conditions: in vivo; procedure, shortened: as §1
[5] = Cmax in Sprague-Dawley rat at 8 mg/kg, po; type: ADME, organism-based; design: route oral, dose 8 mg/kg; conditions: in vivo; procedure, shortened: as §2
[6] = Volume of distribution at steady state in mouse at 0.5 mg/kg, iv; type: ADME, organism-based; conditions: in vivo, read-out: Vdss; procedure, shortened: as §1
[7] = Half life in mouse at 0.5 mg/kg, iv; type: ADME, organism-based; conditions: in vivo; procedure, shortened: as §2
[8] = Volume of distribution at steady state in Sprague-Dawley rat at 1 mg/kg, iv; type: ADME, organism-based; conditions: in vivo, read-out: Vdss; procedure, shortened: as §1
Cytochrome P450 2D6 = Cytochrome P450 2D6 (Homo sapiens, UniProt P10635); experiment: Inhibition of CYP2D6 in human liver microsomes assessed as bufuralol 1'-hydroxylation reaction incubated for 30 mins in presence of NADP by LC-MS/MS analysis; type: ADME
[9] = Volume of distribution at steady state in Beagle dog at 1 mg/kg, iv; type: ADME, organism-based, Canis lupus familiaris; conditions: in vivo; procedure, shortened: as §1
[10] = Clearance in cynomolgus monkey at 1 mg/kg, iv; type: ADME, organism-based, Macaca fascicularis; conditions: in vivo; procedure, shortened: as §2
[11] = Tmax in mouse at 1 mg/kg, po; type: ADME, organism-based; conditions: in vivo; procedure, shortened: as §1
[12] = Plasma protein binding in rat assessed as unbound fraction; type: ADME, cell-free
[13] = Clearance in mouse at 0.5 mg/kg, iv; type: ADME, organism-based; conditions: in vivo; procedure, shortened: as §2
Cytochrome P450 2C8 = target: T1, Cytochrome P450 2C8 (Homo sapiens, UniProt P10632); experiment: Inhibition of CYP2C8 in human liver microsomes assessed as paclitaxel 6a-hydroxylation reaction incubated for 30 mins in presence of NADP by LC-MS/MS analysis; type: ADME
T1 sequence (P10632 whole entry): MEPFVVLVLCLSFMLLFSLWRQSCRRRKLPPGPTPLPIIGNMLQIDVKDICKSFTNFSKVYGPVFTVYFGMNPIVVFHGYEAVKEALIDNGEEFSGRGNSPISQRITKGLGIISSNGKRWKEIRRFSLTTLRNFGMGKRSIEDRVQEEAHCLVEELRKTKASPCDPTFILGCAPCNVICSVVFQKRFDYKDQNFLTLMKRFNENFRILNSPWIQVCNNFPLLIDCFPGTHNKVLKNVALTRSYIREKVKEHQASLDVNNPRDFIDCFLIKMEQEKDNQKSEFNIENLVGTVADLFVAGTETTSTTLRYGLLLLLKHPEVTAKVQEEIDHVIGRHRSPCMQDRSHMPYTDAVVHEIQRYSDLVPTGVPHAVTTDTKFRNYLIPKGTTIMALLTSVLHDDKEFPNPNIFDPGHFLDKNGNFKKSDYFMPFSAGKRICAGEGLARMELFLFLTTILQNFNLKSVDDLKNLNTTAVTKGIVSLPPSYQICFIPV

Rattus norvegicus = experiment: Anti-hypertrophic cardiomyopathy in po dosed Sprague-Dawley rat assessed as reduction in fractional shortening measured upto 24 hrs by echocardiography; type: functional, organism-based
Procedure, shortened: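 Normal Sprague–Dawley rats were given single oral doses of 0.5–4 mg/kg. Left ventricular dimensions and fractional shortening were measured by echocardiography at selected time points over 24 h, relative to vehicle treatment.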

[14] = Cmax in Beagle dog at 1 mg/kg, po; type: ADME, organism-based, Canis lupus familiaris; design: route oral, dose 1 mg/kg; conditions: in vivo; procedure, shortened: as §2
[15] = Cmax in Sprague-Dawley rat at 2 mg/kg, po; type: ADME, organism-based; design: route oral, dose 2 mg/kg; conditions: in vivo; procedure, shortened: as §2
[16] = Plasma protein binding in Beagle dog assessed as unbound fraction; type: ADME, Canis lupus familiaris
[17] = Half life in Sprague-Dawley rat at 2 mg/kg, po; type: ADME, organism-based; conditions: in vivo; procedure, shortened: as §2
[18] = Plasma protein binding in Sprague-Dawley rat assessed as unbound fraction; type: ADME
[19] = Cmax in cynomolgus monkey at 1 mg/kg, po; type: ADME, organism-based, Macaca fascicularis; design: route oral, dose 1 mg/kg; conditions: in vivo; procedure, shortened: as §2
Cytochrome P450 2B6 = target: T2, Cytochrome P450 2B6 (Homo sapiens, UniProt P20813); experiment: Inhibition of CYP2B6 in human liver microsomes assessed as bupropion hydroxylation reaction incubated for 30 mins in presence of NADP by LC-MS/MS analysis; type: ADME
T2 sequence (P20813 whole entry): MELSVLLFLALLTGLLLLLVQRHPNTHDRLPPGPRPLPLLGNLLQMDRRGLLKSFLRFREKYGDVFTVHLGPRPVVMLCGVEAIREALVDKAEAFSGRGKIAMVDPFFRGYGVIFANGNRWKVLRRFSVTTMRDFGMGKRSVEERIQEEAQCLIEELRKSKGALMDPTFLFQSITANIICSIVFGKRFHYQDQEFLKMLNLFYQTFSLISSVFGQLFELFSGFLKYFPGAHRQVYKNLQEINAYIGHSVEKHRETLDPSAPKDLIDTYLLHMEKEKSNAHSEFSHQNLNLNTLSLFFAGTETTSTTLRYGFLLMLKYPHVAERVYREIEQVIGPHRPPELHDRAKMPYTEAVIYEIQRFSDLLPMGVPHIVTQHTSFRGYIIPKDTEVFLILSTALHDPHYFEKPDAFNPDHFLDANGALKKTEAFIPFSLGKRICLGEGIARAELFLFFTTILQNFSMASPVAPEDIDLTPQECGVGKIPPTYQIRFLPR

[20] = Tmax in Sprague-Dawley rat at 8 mg/kg, po; type: ADME, organism-based; conditions: in vivo; procedure, shortened: as §1
[21] = Half life in Beagle dog at 1 mg/kg, po; type: ADME, organism-based, Canis lupus familiaris; conditions: in vivo; procedure, shortened: as §2
[22] = Half life in Sprague-Dawley rat at 3 mg/kg, po; type: ADME, organism-based; conditions: in vivo
[23] = Clearance in Sprague-Dawley rat at 1 mg/kg, iv; type: ADME, organism-based; conditions: in vivo
Procedure, shortened: (§3)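 Rat PK with iv and po administration at 1 mg/kg. Clearance and half-life came from the iv arm, and bioavailability from the iv/po comparison.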

[24] = Bioavailability in Sprague-Dawley rat at 1 mg/kg, po or 1 mg/kg, iv; type: ADME, organism-based; conditions: in vivo; procedure, shortened: as §3
[25] = Clearance in Sprague-Dawley rat at 1 mg/kg; type: ADME, organism-based; conditions: in vivo; procedure, shortened: as §3
[26] = AUC (0 to t) in cynomolgus monkey at 1 mg/kg, iv; type: ADME, organism-based, Macaca fascicularis; design: dose 1 mg/kg; conditions: in vivo; procedure, shortened: as §2
[27] = AUC (0 to t) in Sprague-Dawley rat at 8 mg/kg, po; type: ADME, organism-based; design: dose 8 mg/kg; conditions: in vivo; procedure, shortened: as §2
[28] = AUC (0 to t) in mouse at 1 mg/kg, po; type: ADME, organism-based; design: dose 1 mg/kg; conditions: in vivo; procedure, shortened: as §2
Cytochrome P450 3A4 = Cytochrome P450 3A4 (Homo sapiens, UniProt P08684); experiment: Inhibition of CYP3A4 in human liver microsomes assessed as midazolam 1'-hyrozylation reaction incubated for 30 mins in presence of NADP by LC-MS/MS analysis; type: ADME
Cytochrome P450 2C19 = Cytochrome P450 2C19 (Homo sapiens, UniProt P33261); experiment: Inhibition of CYP2C19 in human liver microsomes assessed as mephenytoin 4-hydroxylation reaction incubated for 30 mins in presence of NADP by LC-MS/MS analysis; type: ADME
[29] = Cmax in mouse at 1 mg/kg, po; type: ADME, organism-based; design: route oral, dose 1 mg/kg; conditions: in vivo; procedure, shortened: as §2
[30] = AUC (0 to t) in Sprague-Dawley rat at 2 mg/kg, po; type: ADME, organism-based; design: dose 2 mg/kg; conditions: in vivo; procedure, shortened: as §2

Sequence of Cytochrome P450 3A4 (P08684 whole entry): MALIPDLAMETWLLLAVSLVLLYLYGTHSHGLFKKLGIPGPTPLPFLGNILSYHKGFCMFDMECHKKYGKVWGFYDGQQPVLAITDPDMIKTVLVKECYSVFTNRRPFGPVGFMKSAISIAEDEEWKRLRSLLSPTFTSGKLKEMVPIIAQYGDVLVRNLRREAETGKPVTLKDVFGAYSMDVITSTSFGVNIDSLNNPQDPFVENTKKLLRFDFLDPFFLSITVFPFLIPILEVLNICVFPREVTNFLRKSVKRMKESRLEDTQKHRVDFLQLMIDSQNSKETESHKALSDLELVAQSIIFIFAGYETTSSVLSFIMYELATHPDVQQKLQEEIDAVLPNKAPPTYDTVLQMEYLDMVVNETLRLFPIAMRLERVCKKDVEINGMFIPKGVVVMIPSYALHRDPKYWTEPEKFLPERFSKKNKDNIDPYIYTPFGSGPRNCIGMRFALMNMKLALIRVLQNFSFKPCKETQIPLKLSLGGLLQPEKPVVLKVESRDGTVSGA
Sequence of Cytochrome P450 2C19 (P33261 whole entry): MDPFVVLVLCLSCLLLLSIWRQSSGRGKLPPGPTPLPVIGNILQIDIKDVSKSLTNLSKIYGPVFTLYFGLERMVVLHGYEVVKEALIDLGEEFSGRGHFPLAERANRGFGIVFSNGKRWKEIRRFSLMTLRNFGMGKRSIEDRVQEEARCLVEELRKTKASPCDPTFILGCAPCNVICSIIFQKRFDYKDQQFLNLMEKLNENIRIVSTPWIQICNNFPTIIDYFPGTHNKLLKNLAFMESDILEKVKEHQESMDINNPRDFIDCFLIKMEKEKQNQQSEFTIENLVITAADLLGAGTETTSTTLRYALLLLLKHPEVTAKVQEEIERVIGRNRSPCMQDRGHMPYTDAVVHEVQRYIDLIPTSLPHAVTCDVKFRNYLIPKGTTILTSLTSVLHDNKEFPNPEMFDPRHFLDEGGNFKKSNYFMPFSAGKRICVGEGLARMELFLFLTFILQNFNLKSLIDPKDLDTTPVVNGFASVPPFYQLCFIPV
Sequence of Cytochrome P450 2D6 (P10635 whole entry): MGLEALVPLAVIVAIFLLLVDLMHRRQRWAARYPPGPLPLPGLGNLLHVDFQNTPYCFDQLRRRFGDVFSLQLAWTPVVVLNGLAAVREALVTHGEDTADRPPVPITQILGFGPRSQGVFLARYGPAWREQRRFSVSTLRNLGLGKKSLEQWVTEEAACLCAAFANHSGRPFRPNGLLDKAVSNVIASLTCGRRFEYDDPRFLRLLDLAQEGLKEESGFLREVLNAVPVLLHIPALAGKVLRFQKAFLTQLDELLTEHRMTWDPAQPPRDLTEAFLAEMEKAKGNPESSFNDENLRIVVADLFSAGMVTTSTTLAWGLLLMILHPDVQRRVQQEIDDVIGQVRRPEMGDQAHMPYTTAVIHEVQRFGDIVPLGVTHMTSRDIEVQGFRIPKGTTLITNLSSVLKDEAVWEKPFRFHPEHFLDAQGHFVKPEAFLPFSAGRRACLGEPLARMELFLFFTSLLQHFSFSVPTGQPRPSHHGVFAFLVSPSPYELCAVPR

- half-life [1]: 67.2 h
- Tmax [2]: 0.92 h
- half-life [3]: 3.4 h
- bioavailability [4]: 79%
- Cmax [5]: 8440 ng/mL
- Vd [6]: 3.14 L/kg
- half-life [7]: 4.5 h
- Vd [8]: 0.53 L/kg
- IC50 (Cytochrome P450 2D6): > 100 µM
- Vd [9]: 10.5 L/kg
- clearance [10]: 11.2 mL/min/kg
- Tmax [11]: 0.25 h
- fraction unbound [12]: 0.018
- clearance [13]: 8.8 mL/min/kg
- IC50 (Cytochrome P450 2C8): > 100 µM
- Cmax [14]: 245 ng/mL
- Cmax [15]: 1650 ng/mL
- fraction unbound [16]: 0.251
- half-life [17]: 2.6 h
- fraction unbound [18]: 0.018
- Cmax [19]: 65 ng/mL
- IC50 (Cytochrome P450 2B6): > 100 µM
- Tmax [20]: 0.58 h
- half-life [21]: 28.7 h
- half-life [22]: 3.5 h
- clearance [23]: 2.1 mL/min/kg
- bioavailability [24]: 55%
- clearance [25]: 2.1 mL/min/kg
- AUC(0-t) [26]: 1340 ng·h/mL
- AUC(0-t) [27]: 53700 ng·h/mL
- AUC(0-t) [28]: 1830 ng·h/mL
- IC50 (Cytochrome P450 3A4): > 100 µM
- IC50 (Cytochrome P450 2C19): > 100 µM
- Cmax [29]: 268 ng/mL
- AUC(0-t) [30]: 9450 ng·h/mL
SMILES: CCc1nc(-c2ccc3c(c2)CC[C@H]3NC(=O)c2cnn(C)c2)no1 [AFICAMTEN]
- IC10 (Rattus norvegicus; Rattus norvegicus, Sprague-Dawley, 24 h): 0.8 µM
- IC50 (Rattus norvegicus; time hrs <=24): 7.9 µM
